Bioassay records deposited in PubChem by several laboratories.
Cl transport mod = KCC2 (human) Cl- transport modulation | Q9H2X9 | KCC2 cells, thallium flux FluoZin-2 fluorescence | B-score of Tl+ flux slope (higher = more flux/activation; lower = inhibition) at 10 µM | 2.2% of 190,000 active | AID 1456;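 active = thallium flux slope and its plate-corrected score both differing from the plate sample mean at a set confidence after two filtering rounds, in either direction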;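 also: slope of fluorescence scaled to starting intensity during 10 to 20 s after thallium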
Target sequence (Q9H2X9 whole entry, looked up): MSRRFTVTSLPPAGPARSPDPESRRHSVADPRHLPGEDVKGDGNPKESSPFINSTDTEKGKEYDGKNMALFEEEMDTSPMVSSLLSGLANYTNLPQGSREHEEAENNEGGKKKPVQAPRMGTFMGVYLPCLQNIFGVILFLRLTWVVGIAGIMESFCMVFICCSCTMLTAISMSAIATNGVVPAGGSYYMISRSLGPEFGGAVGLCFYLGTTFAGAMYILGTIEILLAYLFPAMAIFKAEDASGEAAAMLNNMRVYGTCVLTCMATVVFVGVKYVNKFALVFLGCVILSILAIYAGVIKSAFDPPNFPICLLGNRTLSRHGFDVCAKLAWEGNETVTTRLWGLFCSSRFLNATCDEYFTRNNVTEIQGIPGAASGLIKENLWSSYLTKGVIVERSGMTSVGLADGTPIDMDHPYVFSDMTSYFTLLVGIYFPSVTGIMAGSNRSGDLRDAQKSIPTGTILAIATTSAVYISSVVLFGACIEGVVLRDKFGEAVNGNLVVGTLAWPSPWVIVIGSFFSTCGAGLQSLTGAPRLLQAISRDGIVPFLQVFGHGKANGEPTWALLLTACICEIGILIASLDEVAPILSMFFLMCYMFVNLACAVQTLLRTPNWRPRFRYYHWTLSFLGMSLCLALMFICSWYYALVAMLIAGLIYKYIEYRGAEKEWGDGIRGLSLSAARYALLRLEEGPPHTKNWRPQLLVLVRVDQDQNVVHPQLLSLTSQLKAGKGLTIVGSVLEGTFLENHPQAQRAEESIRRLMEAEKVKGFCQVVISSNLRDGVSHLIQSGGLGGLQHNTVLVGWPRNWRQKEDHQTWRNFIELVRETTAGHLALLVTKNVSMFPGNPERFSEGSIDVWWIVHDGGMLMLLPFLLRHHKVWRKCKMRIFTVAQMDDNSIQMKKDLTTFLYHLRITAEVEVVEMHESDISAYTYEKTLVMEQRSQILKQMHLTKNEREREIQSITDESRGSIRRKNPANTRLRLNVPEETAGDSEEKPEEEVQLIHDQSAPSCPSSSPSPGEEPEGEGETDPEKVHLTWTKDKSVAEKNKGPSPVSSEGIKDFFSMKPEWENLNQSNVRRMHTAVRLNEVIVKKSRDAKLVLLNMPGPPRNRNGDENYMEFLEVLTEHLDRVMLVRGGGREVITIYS
KCNQ1 block = inhibitors of human KCNQ1 potassium channel; P51787; CHO-K1 KCNQ1, FluxOR thallium flux fluorescence; hits give high values; B-score at 10 µM; 1.3% of 310,000 active; AID 2642;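 active = compounds whose thallium flux B-score, printed positive for inhibition, exceeds three library SD while starting fluorescence stays within three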;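 also: channel opened by potassium depolarization with thallium stimulus after 20 min compound exposure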
hERG rescue = hERG (human) protection from proarrhythmic block | Q12809 | CHO-hERG, FluxOR thallium flux, dofetilide IC70 present | activation (rescue from dofetilide block), less the hit threshold, % at 10 µM | 0.51% of 310,000 active | AID 1511;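 active = activation above the mean of controls blocked by dofetilide plus 5 SD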;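 also: thallium influx through hERG after potassium depolarization seen as dye fluorescence rise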
KCNK9 block = blocks the human KCNK9 two-pore domain potassium channel; AID 488922; HEK293 KCNK9, FluxOR thallium flux fluorescence; hits give low values; 1.2% of 310,000 active; B-score at 10 µM;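 active = ratio B-score over 3 SD below the library mean, with starting fluorescence within 5 SD of its mean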;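 also: negative B-score means less thallium flux so channel inhibition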
KCNQ1 act = human KCNQ1 channel potentiation or activation; P51787; CHO-K1 KCNQ1, thallium flux FluxOR fluorescence; hits give high values; B-score at 10 µM; 0.35% of 310,000 active; AID 2648;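 active = fluorescence ratio B-score, a plate-corrected score, at least three library SD, with initial intensity B-score within 5 SD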
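assay system = CHO-K1 cells stably expressing KCNQ1 | medium = assay buffer, equal DMSO in all wells | timing = 37 °C overnight plating, 90-min dark dye load, 20-min compound pretreatment | measured by = kinetic FluxOR thallium fluorescence, 10-s 1-Hz baseline, 110-s post-stimulus read | measure = fluorescence change relative to baseline, converted to B score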
KCNK3 block = human KCNK3 channel inhibition, primary screen; CHO-KCNK3 thallium flux, FluxOR fluorescence; hits give low values; B-score at 10 µM; 0.84% of 340,000 active; AID 602410;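 active = B-score under library mean minus 4 SD, starting fluorescence ratio at most library mean plus 5 SD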;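 also: more negative B-score means stronger inhibition of thallium flux through KCNK3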
KCNK9 inh conf = confirmation of human KCNK9 potassium channel inhibitors; shares compounds with KCNK9 block; HEK293 KCNK9 cells, FluxOR thallium flux fluorescence; inhibition, % at 10 µM; 43% of 4,900 active;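 active = thallium signal inhibited by more than 5 SD of the compound-free buffer control wells, on both duplicate plates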
Kir2-1 spec = selectivity of KCNK9 modulators against mouse Kir2.1. shares compounds with KCNK9 block. Kir2.1 cells, FluxOR thallium flux fluorescence. inhibition, % at 10 µM. 4% of 4,900 active. AID 492993;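 active = thallium signal drop more than 5 SD beyond the mean of the no-compound control wells, seen in both duplicate plates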;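 also: signal is fluorescence rise after thallium addition divided by baseline fluorescence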
KCNK9 uninduced = second counter-screen for KCNK9 modulators: effect in non-induced cells | inhibition, % at 10 µM | non-induced KCNK9-HEK293, FluxOR thallium flux | 40% of 4,900 active | AID 492997 | shares compounds with KCNK9 block;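 active = thallium signal drop beyond 5 SD of the untreated control mean, on both duplicate plates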
Numbers stand for hits; 0 = inactive; - = no result given. This is a sample that favours compounds with a hit; in the whole collection about 4.1% have one here.

SMILES	Cl transport mod	KCNQ1 block	hERG rescue	KCNK9 block	KCNQ1 act	KCNK3 block	KCNK9 inh conf	Kir2-1 spec	KCNK9 uninduced
Cc1ccc(S(=O)(=O)N2CCN(C(=O)COC(=O)CNC(=O)c3ccc(Cl)cc3Cl)CC2)c(C)c1	-	-	-	-	-	0	-	-	-
O=C(NCCc1ccccc1)C1CCC(=O)N1C1CCCC1 (centres undefined)	-	0	0	0	0	0	-	-	-
O=C(CSc1ncn[nH]1)N1N=C2/C(=C/c3ccccc3)CCCC2C1c1ccccc1 (centres undefined)	0	0	0	-12.3	0	0	52.5%	0	33.0%
Cc1c(C(=O)NC(=S)NCC(C)C)oc2ccccc12	0	0	0	0	0	0	-	-	-
O=C(Nc1ccc(Cl)cn1)c1cccc2c(Br)cccc12	-	0	0	-17	0	0	71%	0	42%
CCOc1ccc(N2C(=O)c3cccnc3C2Nc2ccc(C)c(C)c2)cc1 (centres undefined)	0	0	0	0	0	0	0	0	0
COc1ccc(C(C)=O)cc1CC(=O)Nc1ccccc1-c1ccccc1	-	0	0	0	0	0	-	-	-
COc1ccc(-c2[nH]ncc2/C=C(/C#N)C(=O)NC2CCCCCC2)cc1	0	0	0	0	0	0	0	0	0
COC(=O)c1nn(-c2ccccc2)c(Cl)c1/C=N/OCc1ccc(Cl)cc1Cl	0	0	0	0	0	0	0	0	0
Cc1cc(C)nc(/N=c2/ssnc2Cl)c1	0	0	0	0	0	0	0	0	0
CCNCC(=O)N1c2ccccc2CCc2ccc(NC(=O)OC(C)C)cc21	-	0	0	-12.9	0	0	65.5%	0	0
COc1ccc(/C=N/NC(=O)c2ccccc2)cc1CN1CCN(c2ccc(F)cc2)CC1	0	0	0	0	0	0	-	-	-
O=C(/C=C/c1cccs1)c1cc(Br)ccc1OC(=O)N1CCOCC1	0	0	0	-9.8	0	0	30%	0	23%
CCOC(=O)c1sc(NC(=O)c2c(CC)noc2C)nc1C	-	-	-	-	-	0	-	-	-
Cc1cc(C)c(NC(=O)CNC(=O)c2cc([N+](=O)[O-])ccc2N2CCOCC2)c(C)c1	-	0	0	0	0	0	-	-	-
CCCCCC1(C)NC(=S)N(c2ccccc2)N1 (centres undefined)	0	0	0	0	0	0	-	-	-
COc1ccc(S(N)(=O)=O)cc1C(=O)NNC(=O)c1cccc(S(=O)(=O)N2CCOCC2)c1	-	-	-	-	-	0	-	-	-
CCOC(=O)Cn1c(=NC(=O)CSC(C)=O)sc2cc(F)ccc21	0	0	0	-8.6	0	0	63%	0	33%
COc1cc(OC)c(-c2sc(Nc3ccccc3)n[n+]2-c2ccc(F)cc2)cc1OC	-	0	0	0	0	0	-	-	-
O=C1CCC(C2CCc3cc(O)ccc3C2)C1 (centres undefined)	-	-	-	-	-	0	-	-	-
CCN(Cc1ccncc1)C(=O)c1cc(COc2c(C)cccc2C)on1	-	0	0	0	0	0	-	-	-
CC(O)CNc1nc2sc3c(c2c(=O)n1CCc1ccccc1)CCCCC3 (centres undefined)	0	0	0	0	0	0	0	0	0
COc1ccc(-n2nc([N+](=O)[O-])c(=NCCc3ccc(Cl)cc3)n2O)cc1	0	0	0	0	0	0	-	-	-
Cc1ccc(CNC(=O)CCCc2cn(C)c3ccccc23)cc1	-	0	0	0	0	0	-	-	-
CCC1=NN2C(=N)/C(=C/c3ccc(OS(=O)(=O)c4ccccc4)cc3)C(=O)N=C2S1	-	0	0	0	0	0	0	0	0
CC(C)[C@@H]1CC[C@@H](C)C[C@H]1OC(=O)C[n+]1cc(-c2ccc(Cl)cc2)n2c1CCCCC2	0	0	0	-13	0	0	60%	70%	0
COc1ccccc1N1CCN(/N=C/C=C\c2ccccc2[N+](=O)[O-])CC1	0	0	0	0	0	0	0	0	0
Cc1ccc(S(=O)(=O)N[C@@H](CC(C)C)C(=O)N2CCC(C(=O)N[C@@H](Cc3ccccc3)C(=O)O)CC2)cc1	-	0	0	0	0	0	-	-	-
